Results reported in the EternaBench riboswitch data.

System: MS2 coat protein
Assay: apparent Kd, MS2 coat protein; higher = weaker binding; RNA-MaP array; FMN 200 µM where present
Procedure, shortened: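 The titrant was SNAP-549-labelled MS2 coat protein, run from 0.7 or 1.5 nM in doubling steps to 3 µM. It was applied to designs transcribed by stalled E. coli RNA polymerase on Illumina sequencing-chip clusters, without ligand first and then with constant ligand, in 100 mM Tris-HCl pH 7.5, 80 mM KCl, 4 mM MgCl2, BSA, DTT, yeast tRNA and Tween-20. The apparent Kd is the median of filtered per-cluster binding-curve fits, with green signal normalised to red-channel RNA signal and control-cluster median Fmax.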

[1] = designed as: OFF switch for flavin mononucleotide, no ligand
[2] = ligand present: flavin mononucleotide, designed as: OFF switch for flavin mononucleotide
[3] = designed as: ON switch for flavin mononucleotide, no ligand
[4] = ligand present: flavin mononucleotide, designed as: ON switch for flavin mononucleotide

Sequence	apparent Kd [1]	apparent Kd [2]	apparent Kd [3]	apparent Kd [4]
CGUCAUUACUCAGGAUAUGCAUCAUACUUGAGGGCAGAAGGGAGUACAUGAGGAUCACCCAUGUACUAUGGGUGCCUAAGAGGU	18.7 nM	101 nM	–	–
GCACUGACAGGAUAUACAUGAGGAUCACCCAUGUGACCCUUAGAGUACUCGCGUACUCGUAGAAGGGUCUGUGC	36 nM	105 nM	–	–
AGCACGAAAGUGCAACGAUGUAGCAGAAGGACAUGAGGAUCACCCAUGUAAGGUCUAUGACCAAUGUAGGAUAUGCUACAUCGA	6.62 nM	35 nM	–	–
CCUUUUGUAUAAGGAUAUGUAACAAGGUAUAGAUCGGUAGAAUUUGUGCUUACAGAAGGUAUACAUGAGGAUCACCCAUGUCGA	22.1 nM	140 nM	–	–
UAAAAGACUAGCGAUCUAAAGAUCACAUGAGGAUCACCCAUGUAGGAUAUGAGCAGAAAAUCUGCUCAGAAGGACAUGCUAGUC	5.88 nM	9.18 nM	–	–
AUUAUACAUGAGGAUCACCCAUGUAAUUAAUCUAGUAAGAUCUAGGAUAUCAGCUCGAUUAGAGCUGAGAAGGAGAUCACAUGU	–	–	52.9 nM	22.2 nM
UAAAUACAUGAGGAUCACCCAUGUCAAAAGACAUGAGGAUAUGUACAGUCUUCGGUCUGUACAGAAGGCAUGAAUA	–	–	464 nM	35 nM
AUGCUUCACACAGGAUAUACAUGAGGAUCACCCAUGUGUCCACAGUAGCUGACACGAGCUACGCGGUAGAAGGGUGUGAAGCAU	18.5 nM	61.2 nM	–	–
CUUUUGUGAGGAUAUCAGUAGUAAAUAAAUAAAAUUACUUCUGAGAAGGCACAUGAGGAUCACCCAUGUUCCUC	34.1 nM	251 nM	–	–
GGGUACAUCGGAGGAUAUCAUGUUAAUACAUGAGGAUCACCCAUGUCGAUGGAGACAUCGGAGAUUGAGAAGGCCGAUGUACCG	–	–	322 nM	11.4 nM
UUUUAACAUGAGGAUCACCCAUGUGAGGAUAUCGAAAUUUAUAUUUAUAUUAAUAUUUCGAGAAGGCACAUUUU	195 nM	191 nM	–	–
GCCAGAGCAGGAUAUUCAAUAAUUCACAUGAGGAUCACCCAUGUCCAGCGAAAGCUGGAAGGAGAAGGGCUCUGGC	16.3 nM	13.7 nM	–	–
GGAGCUCACAUGAACAUGAGGAUCACCCAUGUAAAUUCUCAUGAGGAUAUGGAUCCUAAUUGGAUCCAGAAGGCAUGGAGCUCC	–	–	1350 nM	316 nM
AUGGACGUCGUAGGAUAUGUAGGAUAUUCCUACAUGAGGAUCACCCAUGUUGACAUGGAAGAAGGACAGAAGGACGAUGUCCAU	–	–	199 nM	4.47 nM
UUUGUCGGAGUAGGAUAUCAAAUAGAGGGUGUAUGAGAAGGACUUAGACAUGAGGAUCACCCAUGUGUGGGUCGCCUCGAUCUC	6.88 nM	10.9 nM	–	–
GAAGAUGGUGAGGAUAUCAUUAACCACAUCGGAUGAGAAGGUACCACAUGAGGAUCACCCAUGUACAUAUUACU	22.4 nM	22.9 nM	–	–
UUCCGGGUGCAGAAGGGAUAGGCCUAUUUUCGUGGUAUCCAAACCUUACAUGAGGAUCACCCAUGUCAGGAUAUGCCCACGGAA	4.93 nM	4.72 nM	–	–
CCACGUCACAUCUACAUGAGGAUCACCCAUGUCGAAAGACAUGAGGAUAUGCAUCCUAAUUGGAUGCAGAAGGCAUGGACGUGG	–	–	1080 nM	71.2 nM
CAUAAGAUAGGAUAUACAGGCCCGUCUUCAUAUUGAUCCCGACAUGAGGAUCACCCAUGUAGAAGGAUCAUAUG	13.5 nM	13.4 nM	–	–
UUUCUUGGGCAAGGAUAUCCUGUGCGGUUCUGGCUCGUGUCUGUCACAUGAGGAUCACCCAUGUGGGAGAAGGUGCCUGCGGUC	6.13 nM	6.1 nM	–	–
UUAAAUCAUGUAGGAUAUGCAUGGCGAAGCUACGCAGAAGGACAUGAGGAUCACCCAUGUUCUAGCGUCUGAGUUCAGAUGCAA	20.9 nM	41.7 nM	–	–
UAUCUGUCGGUCAGGAUAUCGUUUGCCACUGUAGCCGAGAAGGGACAUGAGGAUCACCCAUGUGAUUCACGGCA	23.1 nM	27.1 nM	–	–
CAGUUUUGAGGAUAUCCAUCCUCCUACAUGAGGAUCACCCAUGUUUCCCUCUGGGUUUUCGGAGAAGGCAGUUAUU	326 nM	283 nM	–	–
